From ChEMBL document CHEMBL4152239, “Design, synthesis and structure-activity relationship studies of GPR40 agonists containing amide linker” (Eur J Med Chem, 2018)
Active and inactive are the calls of the source. The rule behind the calls is not given here.

Legend:
[1] = biological target: Free fatty acid receptor 1 (Homo sapiens, UniProt O14842); assay: Agonist activity at human GPR40 expressed in HEK293 cells assessed as increase in calcium mobilization by Fluo-8 dye based fluorescence assay; format: functional, cell-based
Free fatty acid receptor 1 (Homo sapiens, UniProt O14842), sequence (O14842 whole entry): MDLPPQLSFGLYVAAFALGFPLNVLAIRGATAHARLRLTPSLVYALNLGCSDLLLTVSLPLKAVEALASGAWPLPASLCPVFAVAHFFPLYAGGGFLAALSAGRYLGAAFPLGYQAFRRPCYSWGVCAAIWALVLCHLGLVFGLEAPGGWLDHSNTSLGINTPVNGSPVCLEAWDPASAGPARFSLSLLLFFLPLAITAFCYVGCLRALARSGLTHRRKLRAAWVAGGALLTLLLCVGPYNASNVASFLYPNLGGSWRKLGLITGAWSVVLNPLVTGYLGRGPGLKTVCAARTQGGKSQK

[2] = Ratio of drug uptake in rat brain to plasma; format: ADME; conditions: read-out: BPR
[3] = Half life in human liver microsomes at 0.1 mM in presence of NADPH by LC-MS analysis; format: ADME, microsome
[4] = Half life in mouse liver microsomes at 0.1 mM in presence of NADPH by LC-MS analysis; format: ADME, microsome
[5] = Apparent permeability across apical to basolateral side in human Caco2 cells by LC-MS analysis; format: ADME, cell-based; conditions: caco-2
[6] = Efflux ratio of permeability from […] in human Caco2 cells by LC-MS analysis; format: ADME, cell-based; conditions: caco-2
[7] = biological target: Free fatty acid receptor 1 (Rattus norvegicus, UniProt Q8K3T4); assay: Agonist activity at rat GPR40; format: functional
Free fatty acid receptor 1 (Rattus norvegicus, UniProt Q8K3T4), sequence (Q8K3T4 whole entry): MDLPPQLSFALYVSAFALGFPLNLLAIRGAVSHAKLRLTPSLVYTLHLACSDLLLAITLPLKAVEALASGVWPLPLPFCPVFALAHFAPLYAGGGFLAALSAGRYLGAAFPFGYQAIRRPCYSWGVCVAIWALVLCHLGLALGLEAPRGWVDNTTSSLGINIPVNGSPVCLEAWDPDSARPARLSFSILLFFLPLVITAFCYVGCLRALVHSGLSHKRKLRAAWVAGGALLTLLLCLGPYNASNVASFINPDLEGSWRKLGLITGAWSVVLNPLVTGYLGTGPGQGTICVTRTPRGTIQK

[8] = biological target: Free fatty acid receptor 1 (Mus musculus, UniProt Q76JU9); assay: Agonist activity at mouse GPR40; format: functional
Free fatty acid receptor 1 (Mus musculus, UniProt Q76JU9), sequence (Q76JU9 whole entry): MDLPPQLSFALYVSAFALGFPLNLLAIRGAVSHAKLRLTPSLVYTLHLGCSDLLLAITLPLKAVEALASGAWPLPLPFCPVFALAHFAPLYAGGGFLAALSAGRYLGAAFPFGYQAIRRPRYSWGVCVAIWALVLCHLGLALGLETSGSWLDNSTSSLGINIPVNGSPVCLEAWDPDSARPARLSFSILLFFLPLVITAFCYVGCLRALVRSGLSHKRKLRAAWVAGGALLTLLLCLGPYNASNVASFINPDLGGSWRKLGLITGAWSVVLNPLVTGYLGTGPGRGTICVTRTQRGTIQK

[9] = AUC (0 to 8 hrs) in ICR mouse at 30 mg/kg, po by LC-MS analysis; format: ADME, organism-based; set-up: dose 30 mg/kg, time < 8 hr, route oral; conditions: in vivo
Outline: (§1)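 Male ICR mice, single oral dose of 30mg/kg, n = 3 per compound; vehicle 0.1% Tween-80 in 1% hydropropylcellulose sodium. Plasma sampled over time to derive pharmacokinetic parameters.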

[10] = Half life in ICR mouse at 30 mg/kg, po by LC-MS analysis; format: ADME, organism-based; conditions: in vivo; outline: as §1
[11] = Tmax in ICR mouse at 30 mg/kg, po by LC-MS analysis; format: ADME, organism-based; conditions: in vivo; outline: as §1
[12] = Cmax in ICR mouse at 30 mg/kg, po by LC-MS analysis; format: ADME, organism-based; set-up: dose 30 mg/kg, route oral; conditions: in vivo; outline: as §1
[13] = Ratio of drug uptake in ICR mouse brain to plasma at 30 mg/kg, po measured at 0.75 hrs by LC-MS analysis; format: ADME, organism-based; conditions: read-out: BPR
Outline: (§2)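 Male ICR mice (n = 3) were dosed orally at 30 mg/kg and sacrificed at a set time point. The time point depended on the compound: 0.75 h for some and 1 h for others. Total drug in brain and liver was expressed as a ratio to total plasma drug (brain-to-plasma and liver-to-plasma distribution ratios).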

[14] = Ratio of drug uptake in ICR mouse liver to plasma at 30 mg/kg, po measured at 0.75 hrs by LC-MS analysis; format: ADME, organism-based; outline: as §2
[15] = Ratio of drug uptake in ICR mouse brain to plasma at 30 mg/kg, po measured at 1 hr by LC-MS analysis; format: ADME, organism-based; conditions: read-out: BPR
Outline: (§3)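 Male ICR mice received 30mg/kg orally, n = 3. Mice were sacrificed at 0.75 h or 1 h depending on compound. Total drug in brain or liver was divided by plasma drug to give the distribution ratio.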

[16] = Ratio of drug uptake in ICR mouse liver to plasma at 30 mg/kg, po measured at 1 hr by LC-MS analysis; format: ADME, organism-based; outline: as §3
Mus musculus = assay: Antidiabetic activity in ICR mouse assessed as reduction in blood glucose AUC (0 to 120 mins) at 100 mg/kg, po dosed 30 minutes prior to glucose challenge by OGTT; format: functional, organism-based
Outline: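 ICR mice (n=8) received compound orally before an oral glucose load of 2.5 g/kg. […] Comparison was against vehicle control by Student's t-test.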

## CC#CC(CC(=O)O)c1ccc(OCc2ccc(C(=O)N3CCCc4ccccc43)s2)cc1 (stereo not drawn)
[1]
  EC50: 80 nM

## Cc1cc(Cl)ccc1-c1cccc(COc2ccc([C@H](CC(=O)O)c3nccn3C)cc2)c1
[2]
  Kp: 0.04

## CC#CC(CC(=O)O)c1ccc(OCc2ccc(C(=O)N3CCN(c4ccc(Cl)cc4)CC3)s2)cc1 (stereo not drawn)
[1]
  EC50: 133 nM

## CC#CC(CC(=O)O)c1ccc(OCc2ccc(C(=O)N3CCN(c4ccc(C(C)(C)C)cc4)CC3)s2)cc1 (stereo not drawn)
[1]
  EC50: 417 nM

## CC#C[C@H](CC(=O)O)c1ccc(OCc2ccc(C(=O)N3CCN(c4ccc(F)cc4)CC3)s2)cc1
[1]
  EC50: > 5000 nM

## CC#C[C@@H](CC(=O)O)c1ccc(OCc2ccc(C(=O)N[C@H]3CCCc4ccccc43)cc2)cc1
[1]
  EC50: 39 nM
[3]
  half-life at 100 µM: 214 min
[4]
  half-life at 100 µM: 27 min
[5]
  Papp A→B: 15.2 ×10⁻⁶ cm/s
[6]
  Ratio: 1.2
[7]
  EC50: 28 nM
[8]
  EC50: 42 nM
[9]
  AUC(0-t) at 8 h: 3760 ng·h/mL
[10]
  half-life: 180 min
[11]
  Tmax: 15 min
[12]
  Cmax: 3770 ng/mL
[13]
  Kp at 0.75 h: 0.006
[14]
  Kp at 0.75 h: 0.9

## CC#CC(CC(=O)O)c1ccc(OCc2ccc(C(=O)N3CCN(c4ccccc4[N+](=O)[O-])CC3)s2)cc1 (stereo not drawn)
[1]
  EC50: 94 nM

## CC#CC(CC(=O)O)c1ccc(OCc2ccc(C(=O)N3CCN(c4ccncc4)CC3)s2)cc1 (stereo not drawn)
[1]
  EC50: > 5000 nM

## CC#C[C@@H](CC(=O)O)c1ccc(OCc2ccc(CN3CCC4(C=Cc5ccccc54)CC3)cc2)cc1 [LY2881835]
[1]
  EC50: 134 nM
[3]
  half-life at 100 µM: 18 min
[4]
  half-life at 100 µM: 2 min
[5]
  Papp A→B: 15 ×10⁻⁶ cm/s
[6]
  Ratio: 0.4
[9]
  AUC(0-t) at 8 h: 5150 ng·h/mL
[10]
  half-life: 78 min
[11]
  Tmax: 42 min
[12]
  Cmax: 2850 ng/mL
[13]
  Kp at 0.75 h: 0.14
[14]
  Kp at 0.75 h: 2.5

## CC#CC(CC(=O)O)c1ccc(OCc2ccc(C(=O)NC3CCCc4ccccc43)s2)cc1 (stereo not drawn)
[1]
  EC50: 109 nM

## O=C(O)CC1COc2cc(OCc3ccc(C(=O)N4CCN(c5ccc(F)cc5)CC4)s3)ccc21 (stereo not drawn)
[1]
  EC50: > 1670 nM

## CC#CC(CC(=O)O)c1ccc(OCc2ccc(C(=O)N3CCN(C)CC3)s2)cc1 (stereo not drawn)
[1]
  EC50: > 5000 nM

## CC#CC(CC(=O)O)c1ccc(OCc2cnc(C(=O)N3CCN(c4ccc(F)cc4)CC3)s2)cc1 (stereo not drawn)
[1]
  EC50: 203 nM

## CC#CC(CC(=O)O)c1ccc(OCc2ccc(C(=O)N3CCN(c4ccc(C)cc4)CC3)s2)cc1 (stereo not drawn)
[1]
  EC50: 211 nM

## CC#CC(CC(=O)O)c1ccc(OCc2ccc(C(=O)N3CCN(Cc4ccccc4)CC3)s2)cc1 (stereo not drawn)
[1]
  EC50: 155 nM

## CC#CC(CC(=O)O)c1ccc(OCc2ccc(C(=O)N3CCC4(C=Cc5ccccc54)CC3)cc2)cc1 (stereo not drawn)
[1]
  EC50: 179 nM
[3]
  half-life at 100 µM: 9 min
[4]
  half-life at 100 µM: 6 min
[5]
  Papp A→B: 10.9 ×10⁻⁶ cm/s
[6]
  Ratio: 0.3

## CC#CC(CC(=O)O)c1ccc(OCc2ccc(C(=O)N3CCN(c4ccccc4)CC3)s2)cc1 (stereo not drawn)
[1]
  EC50: 72 nM
[3]
  half-life at 100 µM: 105 min
[4]
  half-life at 100 µM: 55 min

## CC#CC(CC(=O)O)c1ccc(OCc2ccc(C(=O)N3CCN(c4cccc(F)c4)CC3)s2)cc1 (stereo not drawn)
[1]
  EC50: 97 nM

## CC#CC(CC(=O)O)c1ccc(OCc2ccc(C(=O)N3CCN(C4CCCCC4)CC3)s2)cc1 (stereo not drawn)
[1]
  EC50: 820 nM

## CC#CC(CC(=O)O)c1ccc(OCc2ccc(C(=O)N3CCN(c4cccnc4)CC3)s2)cc1 (stereo not drawn)
[1]
  EC50: 1140 nM

## CC#CC(CC(=O)O)c1ccc(OCc2ccc(C(=O)N3CCc4ccccc4C3)o2)cc1 (stereo not drawn)
[1]
  EC50: 50 nM

## CC#CC(CC(=O)O)c1ccc(OCc2ccc(C(=O)NC3CCCc4ccccc43)o2)cc1 (stereo not drawn)
[1]
  EC50: 133 nM

## CC#CC(CC(=O)O)c1ccc(OCc2cnc(C(=O)NC3CCCc4ccccc43)s2)cc1 (stereo not drawn)
[1]
  EC50: 144 nM

## CC#C[C@@H](CC(=O)O)c1ccc(OCc2ccc(C(=O)N[C@@H]3CCCc4ccccc43)cc2)cc1
[1]
  EC50: 20 nM
[3]
  half-life at 100 µM: 387 min
[4]
  half-life at 100 µM: 74 min
[5]
  Papp A→B: 18.8 ×10⁻⁶ cm/s
[6]
  Ratio: 0.9
[7]
  EC50: 14 nM
[8]
  EC50: 23 nM
[9]
  AUC(0-t) at 8 h: 80000 ng·h/mL
[10]
  half-life: 318 min
[11]
  Tmax: 72 min
[12]
  Cmax: 15400 ng/mL
[15]
  Kp at 1 h: 0.011
[16]
  Kp at 1 h: 0.3
Mus musculus
  Activity: Active

## CC#CC(CC(=O)O)c1ccc(OCc2ccc(C(=O)N3CCC4(C=Cc5ccccc54)CC3)s2)cc1 (stereo not drawn)
[1]
  EC50: 172 nM
[3]
  half-life at 100 µM: 25 min
[4]
  half-life at 100 µM: 7 min
[5]
  Papp A→B: 19.3 ×10⁻⁶ cm/s
[6]
  Ratio: 0.3

## CC#CC(CC(=O)O)c1ccc(OCc2ccc(C(=O)N3CCN(c4ccc(OC)cc4)CC3)s2)cc1 (stereo not drawn)
[1]
  EC50: 289 nM

## CC#CC(CC(=O)O)c1ccc(OCc2ccc(C(=O)N3CCc4ccccc4C3)cc2)cc1 (stereo not drawn)
[1]
  EC50: 106 nM

## CC#CC(CC(=O)O)c1ccc(OCc2cnc(C(=O)N3CCc4ccccc4C3)s2)cc1 (stereo not drawn)
[1]
  EC50: 531 nM

## CC#CC(CC(=O)O)c1ccc(OCc2ccc(C(=O)N3CCN(c4ccc(F)cc4)CC3)cc2)cc1 (stereo not drawn)
[1]
  EC50: 114 nM

## CC#CC(CC(=O)O)c1ccc(OCc2ccc(C(=O)N3CCN(c4cccc([N+](=O)[O-])c4)CC3)s2)cc1 (stereo not drawn)
[1]
  EC50: 187 nM

## CC#CC(CC(=O)O)c1ccc(OCc2ccc(C(=O)N3CCN(c4ccccn4)CC3)s2)cc1 (stereo not drawn)
[1]
  EC50: 138 nM

## CC#CC(CC(=O)O)c1ccc(OCc2ccc(C(=O)NC3CCCc4ccccc43)cc2)cc1 (stereo not drawn)
[1]
  EC50: 42 nM

## CC#CC(CC(=O)O)c1ccc(OCc2ccc(C(=O)N3CCN(c4ccc([N+](=O)[O-])cc4)CC3)s2)cc1 (stereo not drawn)
[1]
  EC50: 231 nM

## CC#CC(CC(=O)O)c1ccc(OCc2ccc(C(=O)N3CCN(c4ccc(F)cc4)CC3)o2)cc1 (stereo not drawn)
[1]
  EC50: 308 nM

## CC#CC(CC(=O)O)c1ccc(OCc2ccc(C(=O)N3CCN(c4ccc(F)cc4)CC3)s2)cc1 (stereo not drawn)
[1]
  EC50: 54 nM

## O=C(O)CC(c1ccc(OCc2ccc(C(=O)N3CCN(c4ccc(F)cc4)CC3)s2)cc1)C1CC1 (stereo not drawn)
[1]
  EC50: > 1670 nM

## Cc1nc(-c2ccc(C(F)(F)F)cc2)sc1COc1ccc([C@H](CC(=O)O)c2ccon2)cc1
[2]
  Kp: 0.02

## CC#CC(CC(=O)O)c1ccc(OCc2ccc(C(=O)N3CCN(c4ccccc4F)CC3)s2)cc1 (stereo not drawn)
[1]
  EC50: 113 nM

## O=C(O)CCc1ccc(OCc2ccc(C(=O)N3CCN(c4ccc(F)cc4)CC3)s2)cc1
[1]
  EC50: 610 nM

## CC#CC(CC(=O)O)c1ccc(OCc2ccc(C(=O)N3CCc4ccccc4C3)s2)cc1 (stereo not drawn)
[1]
  EC50: 57 nM

## CC#C[C@@H](CC(=O)O)c1ccc(OCc2ccc(C(=O)N3CCN(c4ccc(F)cc4)CC3)s2)cc1
[1]
  EC50: 47 nM
[3]
  half-life at 100 µM: 64 min
[4]
  half-life at 100 µM: 120 min
[5]
  Papp A→B: 20.6 ×10⁻⁶ cm/s
[6]
  Ratio: 0.8
[7]
  EC50: 25 nM
[8]
  EC50: 31 nM
[9]
  AUC(0-t) at 8 h: 28400 ng·h/mL
[10]
  half-life: 228 min
[11]
  Tmax: 48 min
[12]
  Cmax: 13300 ng/mL
[15]
  Kp at 1 h: 0.018
[16]
  Kp at 1 h: 15.1
